Results published in ChEMBL document CHEMBL4715800, “Synthesis and Antiviral Evaluation of Octadecyloxyethyl Benzyl 9-[(2-Phosphonomethoxy)ethyl]guanine (ODE-Bn-PMEG), a Potent Inhibitor of Transient HPV DNA Amplification” (J Med Chem, 2016).

How the values were obtained:
[1] = Selectivity index, ratio of CC50 for human PBMC to EC50 for inhibition of HIV1 92US727 replication in PHA-P-stimulated human PBMCs; type: toxicity; conditions: for selectivity ratio: PBMCs, read-out: Ratio CC50/EC50
How it was run: (§1)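 Human PBMCs infected with a clinical HIV-1 isolate, with AZT as positive control. EC50 and CC50 reported as mean ± SD of three replicates; selectivity index = CC50/EC50.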

[2] = Inhibition of HIV1 92US727 replication in PHA-P-stimulated human PBMCs incubated for 7 days by reverse transcriptase activity based assay; type: functional, cell-based, Human immunodeficiency virus 1, PBMC
How it was run: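 Human PBMCs infected with a clinical HIV-1 isolate, with AZT as the positive control. Results are the mean of three replicates.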

[3] = Cytotoxicity in human PBMC cells; type: cell-based; how it was run: as §1
[4] = Drug uptake in HFF cells at 1 uM incubated for 1 to 48 hrs using [14C]-labelled compound by liquid scintillation counting; type: ADME, cell-based; conditions: human, TDE = time-dependent effect, time 1-48 hrs
How it was run: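 HFF cells exposed to 1 μM [14C]-labelled compound for 1 to 48 h. Cell-associated radioactivity measured in duplicate to assess uptake.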

[5] = Inhibition of HPV-16 DNA amplification in C-33-A cells incubated for 48 hrs by luciferase reporter gene assay; type: functional, cell-based, Human papillomavirus 16
How it was run: (§2)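 HPV-negative cervical cancer C33A cells transiently transfected with type-matched HPV-11, -16 or -18 E1 and E2 expression vectors plus an ori-plasmid carrying a NanoLuc reporter. After drug dilutions and incubation, ori-plasmid replication is read as the rise in luciferase activity and EC50 is determined. Cytotoxicity (CC50) is measured in C33A cells by CellTiter-Glo.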

[6] = Inhibition of HSV2 replication in HFF cells incubated for 7 days; type: functional, cell-based, Human alphaherpesvirus 2
[7] = Selectivity index, ratio of CC50 for HEK293 cells to EC50 for inhibition of HPV-11 DNA amplification in HEK293 cells
How it was run: (§3)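 Ratio CC50/EC50 in HEK-293 cells. CC50 is by CellTiter-Glo. EC50 is by qPCR of HPV-11 or HPV-16 ori-plasmid amplification in cells cotransfected with type-matched E1/E2 expression vectors.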

[8] = Selectivity index, ratio of CC50 for C-33-A cells to EC90 for inhibition of HPV-16 DNA amplification in C-33-A cells
How it was run: (§4)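 Ratio CC50/EC90. CC50 is from CellTiter-Glo cytotoxicity in C33A cells. EC90 is from NanoLuc luciferase readout of HPV-16 or -18 ori-plasmid replication in C33A cells cotransfected with type-matched E1/E2 vectors.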

[9] = Inhibition of HPV-16 DNA amplification in HEK293 cells incubated for 48 hrs by qPCR analysis; type: functional, cell-based, Human papillomavirus 16
How it was run: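 HEK-293 cells cotransfected with an HPV-16 origin-containing plasmid and HPV-16 E1 and E2 expression vectors, then treated with drug dilutions and incubated. Ori-plasmid amplification quantified by real-time qPCR; EC50 calculated from at least three independent experiments.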

HFF = assay: (§5) Cytotoxicity in HFF cells incubated for 7 days by CellTiter-Glo assay; type: cell-based; conditions: human, hff, 168 h; time 7 day
HEK293 = assay: Cytotoxicity in HEK293 cells by CellTiter-Glo assay; conditions: human, hek293
[10] = Selectivity index, ratio of CC50 for C-33-A cells to EC90 for inhibition of HPV-11 DNA amplification in C-33-A cells
[11] = Selectivity index, ratio of CC50 for C-33-A cells to EC90 for inhibition of HPV-18 DNA amplification in C-33-A cells; how it was run: as §4
[12] = Selectivity index, ratio of CC50 for C-33-A cells to EC50 for inhibition of HPV-11 DNA amplification in C-33-A cells
How it was run: (§6)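 Ratio CC50/EC50. CC50 is from CellTiter-Glo in C33A cells. EC50 is from NanoLuc luciferase readout of HPV ori-plasmid replication in C33A cells cotransfected with type-matched E1/E2 vectors.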

[13] = Selectivity index, ratio of CC50 for HFF to EC50 for inhibition of HSV2 replication in HFF cells; type: toxicity, cell-based; conditions: human; for selectivity ratio: HFF cells, read-out: Ratio CC50/EC50
[14] = Inhibition of HPV-18 DNA amplification in C-33-A cells incubated for 48 hrs by luciferase reporter gene assay; type: functional, cell-based, human papillomavirus 18; how it was run: as §2
[15] = Inhibition of HPV-11 DNA amplification in C-33-A cells incubated for 48 hrs by luciferase reporter gene assay; type: functional, cell-based, human papillomavirus 11; how it was run: as §2
[16] = Selectivity index, ratio of CC50 for C-33-A cells to EC50 for inhibition of HPV-18 DNA amplification in C-33-A cells; how it was run: as §6
C-33-A = assay: (§7) Cytotoxicity in human C-33-A cells by CellTiter-Glo reagent assay; type: cell-based; conditions: c-33-a; how it was run: as §2
human papillomavirus 11 = assay: Potency index, ratio of EC50 for cidofovir to EC50 for test compound for inhibition of HPV-11 DNA amplification in C-33-A cells incubated for 48 hrs by luciferase reporter gene assay; type: functional
[17] = Selectivity index, ratio of CC50 for HEK293 cells to EC50 for inhibition of HPV-16 DNA amplification in HEK293 cells; how it was run: as §3
[18] = Selectivity index, ratio of CC50 for C-33-A cells to EC50 for inhibition of HPV-16 DNA amplification in C-33-A cells; how it was run: as §6
[19] = as §5; type: cell-based; conditions: human, HFF cells; time 7 day
[20] = as §7; type: cell-based; conditions: C-33-A cells; how it was run: as §2
[21] = Inhibition of HPV-11 DNA amplification in HEK293 cells incubated for 48 hrs by qPCR analysis; type: functional, cell-based, human papillomavirus 11
How it was run: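 HEK-293 cells cotransfected with an HPV-11 origin-containing plasmid and HPV-11 E1 and E2 expression vectors, then exposed to drug dilutions and incubated. Ori-plasmid amplification is measured by quantitative real-time PCR and EC50 is calculated. At least three independent experiments.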

[22] = Stability in MEM supplemented with either normal or heat inactivated 10% FBS assessed as compound remaining at 37 degC after 38 days by reverse phase HPLC analysis; conditions: time 38.0 day
How it was run: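 Compound incubated at 37 °C in MEM with 10% FBS, either normal or heat-inactivated. After 38 days, analysed by reverse-phase HPLC on a polar RP column with a water/methanol gradient at 0.8 mL/min. Remaining parent and monoester degradation product quantified as peak area.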

[23] = Cytotoxicity in HEK293 cells by CellTiter-Glo assay; conditions: human, HEK293 cells
[24] = Human immunodeficiency virus 1, 92US727, PBMC, 168 h
[25] = Human alphaherpesvirus 2, HFF, 168 h
[26] = Human papillomavirus 16, C-33-A, 48 h
[27] = human papillomavirus 18, C-33-A, 48 h
[28] = human papillomavirus 11, C-33-A, 48 h

Compound	EC50 ([5]; c-33-a) [nM]	EC90 ([5]; time 48 hrs) [nM]	Ratio CC50/EC50 [7]	Ratio [8]	EC50 [9] [nM]	CC50 (HEK293) [nM]	Ratio [10]	Ratio [11]	Ratio CC50/EC50 [12]	EC50 ([14]; c-33-a) [nM]	EC90 ([14]; time 48 hrs) [nM]	EC50 ([15]; c-33-a) [nM]	EC90 ([15]; time 48 hrs) [nM]	CC50 ([3]; pbmc) [nM]	Ratio CC50/EC50 [16]	Ratio CC50/EC50 [17]	Ratio CC50/EC50 [18]	CC50 [20] [nM]	EC50 [21] [nM]	other results
Cc1cn([C@H]2C[C@H](N=[N+]=[N-])[C@@H](CO)O2)c(=O)[nH]c1=O [ZIDOVUDINE]	–	–	–	–	–	–	–	–	–	–	–	–	–	–	–	–	–	–	–	selectivity ratio [1]: > 250; EC50 [2, 24]: 4 nM; CC50 ([3]; PBMC cells): > 1000 nM
CCCCCCCCCCCCCCCCCCOCCOP(=O)(O)COCCn1cnc2c(=O)[nH]c(N)nc21	–	–	–	–	–	–	–	–	–	–	–	–	–	–	–	–	–	–	–	Drug uptake [4]: Tde
CCCCCCCCCCCCCCCCCCOCCOP(=O)(COCCn1cnc2c(=O)[nH]c(N)nc21)OCc1ccccc1 (stereo in doubt; form 1) [listing 1 of 2 here]	40	640	42	>16	200	17000	15	>17	61	100	590	180	720	20	>100	85	>250	–	–	EC50 ([6]; hff): 22 nM; CC50 (HFF): 5200 nM; Ratio CC50/EC50 [13]: 240; Ratio CC50/EC50 ([1]; pbmc): 11; EC50 ([2]; pbmc): 2 nM; CC50 (C-33-A): ≥ 10000 nM; Ratio EC50 (human papillomavirus 11): >300
CCCCCCCCCCCCCCCCCCOCCOP(=O)(COCCn1cnc2c(=O)[nH]c(N)nc21)OCc1ccccc1 (stereo in doubt; form 3)	220	1500	170	>7	690	83000	>4	>7	>14	270	1400	710	2500	40	>37	120	>45	> 10000	500	EC50 [6, 25]: 32 nM; CC50 at 168 h [19]: 6100 nM; selectivity ratio [13]: 190; selectivity ratio [1]: 16.3; EC50 [2, 24]: 3 nM
CCCCCCCCCCCCCCCCCCOCCOP(=O)(COCCn1cnc2c(=O)[nH]c(N)nc21)Oc1ccccc1 (stereo unspecified)	–	–	–	120	5200	–	80	210	490	–	–	–	–	–	980	–	670	49000	9500	EC50 [5, 26]: 90 nM; EC90 [5, 26]: 490 nM; EC50 [14, 27]: 60 nM; EC90 [14, 27]: 280 nM; EC50 [15, 28]: 100 nM; EC90 [15, 28]: 610 nM
CCCCCCCCCCCCCCCCCCOCCOP(=O)(COCCn1cnc2c(=O)[nH]c(N)nc21)OCc1ccccc1 (stereo in doubt; form 1) [listing 2 of 2 here]	–	–	–	–	–	–	–	–	–	–	–	–	–	–	–	–	–	–	–	Stability [22]: 83%
CCCCCCCCCCCCCCCCCCOCCOP(=O)(COCCn1cnc2c(=O)[nH]c(N)nc21)OCc1ccccc1 (stereo in doubt; form 2)	140	890	230	>11	390	91000	>7	>14	>24	80	720	410	1400	70	>130	230	>71	–	400	EC50 ([6]; hff): 33 nM; CC50 (HFF): 5400 nM; Ratio CC50/EC50 [13]: 160; EC50 ([2]; pbmc): 4 nM
Nc1ccn(C[C@@H](CO)OCP(=O)(O)O)c(=O)n1.O.O [CIDOFOVIR]	–	–	>2	1	150000	–	1	1	1	–	–	–	–	–	>1	>2	>1	> 300000	150000	EC50 [5, 26]: 220000 nM; EC90 [5, 26]: > 300000 nM; CC50 [23]: > 300000 nM; EC50 [14, 27]: 260000 nM; EC90 [14, 27]: > 300000 nM; EC50 [15, 28]: > 300000 nM; EC90 [15, 28]: > 300000 nM
Nc1nc2c(ncn2COCCO)c(=O)[nH]1 [ACYCLOVIR]	–	–	–	–	–	–	–	–	–	–	–	–	–	–	–	–	–	–	–	EC50 [6, 25]: 990 nM; CC50 at 168 h [19]: > 300000 nM; selectivity ratio [13]: > 300
